Reference: ChEMBL document CHEMBL1649560, “Beta-lactamase-mediated beta-lactam resistance in Campylobacter species: prevalence of Cj0299 (bla OXA-61) and evidence for a novel beta-Lactamase in C. jejuni” (2009)
In brackets after ≈: the same amount, converted by molar mass.

What was measured:
Type in all cases: functional
Campylobacter jejuni [1] = experiment: Antibacterial activity against bla gene-positive and nitrocefin reaction-positive beta-lactamase harboring Campylobacter jejuni isolate P1093 by NCCLS agar doubling dilution method
How it was run: (§1)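 MICs of β-lactams by agar doubling dilution following the NCCLS (CLSI) Campylobacter Working Group procedure, with C. jejuni NCTC 11168 and C. coli NCTC 11366 as controls. Isolates were from UK poultry flocks. β-Lactamase status was set by Cj0299 PCR (281-bp amplimer) and by a nitrocefin colour change of sonicated lysate within 5 min, or within 30 min on repeat.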

Campylobacter jejuni [2] = experiment: Antibacterial activity against Campylobacter jejuni isolate P338 harboring blaOXA-61::cat gene by NCCLS agar doubling dilution method
How it was run: (§2)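 Agar doubling dilution MICs (NCCLS/CLSI Campylobacter Working Group method) against Cj0299-inactivated mutants. Mutants were made by transforming the C. jejuni isolate with pCI and selecting on Mueller-Hinton agar with 10 μg/ml chloramphenicol for 3–5 days. Chromosomal insertion was confirmed by PCR with Cj0299 and cat primers.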

Campylobacter jejuni [3] = experiment: Antibacterial activity against bla gene-negative and nitrocefin reaction-positive beta-lactamase harboring Campylobacter jejuni isolate P843 by NCCLS agar doubling dilution method; how it was run: as §1
Campylobacter jejuni [4] = experiment: Antibacterial activity against bla gene-positive and nitrocefin reaction-negative beta-lactamase harboring Campylobacter jejuni isolate P1698 by NCCLS agar doubling dilution method; how it was run: as §1
Campylobacter jejuni [5] = experiment: Antibacterial activity against bla gene-positive and nitrocefin reaction-positive beta-lactamase harboring Campylobacter jejuni isolate P316 by NCCLS agar doubling dilution method
How it was run: (§3)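 MICs by agar doubling dilution per the NCCLS (now CLSI) Campylobacter Working Group method. Isolates came from UK chicken flocks (feces, ceca or farm environment), 2000–2006. C. jejuni NCTC 11168 and C. coli NCTC 11366 served as control strains. The ampicillin resistance cutoff was 8 μg/ml; BSAC/CLSI Enterobacteriaceae guidelines were used for other agents.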

Campylobacter jejuni [6] = experiment: Antibacterial activity against bla gene-positive and nitrocefin reaction-positive beta-lactamase harboring Campylobacter jejuni isolate P1730 by NCCLS agar doubling dilution method; how it was run: as §3
Campylobacter coli [7] = experiment: Antibacterial activity against Campylobacter coli by NCCLS agar doubling dilution method
How it was run: (§4)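 MICs by agar doubling dilution following the NCCLS (CLSI) Campylobacter Working Group procedure, applied to ampicillin- and amoxicillin-resistant isolates from UK chicken flocks (2000–2006). C. jejuni NCTC 11168 and C. coli NCTC 11366 served as control strains. Resistance was called at an ampicillin cutoff of 8 μg/ml. Other agents were judged against Enterobacteriaceae guidelines (BSAC, CLSI).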

Campylobacter jejuni [8] = experiment: Antibacterial activity against bla gene-negative and nitrocefin reaction-negative beta-lactamase harboring Campylobacter jejuni isolate P1962 by NCCLS agar doubling dilution method; how it was run: as §1
Campylobacter jejuni [9] = experiment: Antibacterial activity against bla gene-negative and nitrocefin reaction-positive beta-lactamase harboring Campylobacter jejuni isolate P854 by NCCLS agar doubling dilution method; how it was run: as §1
Campylobacter jejuni [10] = experiment: Antibacterial activity against bla gene-positive and nitrocefin reaction-positive beta-lactamase harboring Campylobacter jejuni isolate P1650 by NCCLS agar doubling dilution method; how it was run: as §1
Campylobacter jejuni [11] = experiment: Antibacterial activity against Campylobacter jejuni isolate P1093 harboring blaOXA-61::cat gene by NCCLS agar doubling dilution method; how it was run: as §2
Campylobacter jejuni [12] = experiment: Antibacterial activity against Campylobacter jejuni by NCCLS agar doubling dilution method; how it was run: as §4
Campylobacter jejuni [13] = experiment: Antibacterial activity against bla gene-negative and nitrocefin reaction-negative beta-lactamase harboring Campylobacter jejuni isolate P835 by NCCLS agar doubling dilution method; how it was run: as §1
Campylobacter jejuni [14] = experiment: Antibacterial activity against bla gene-positive and nitrocefin reaction-negative beta-lactamase harboring Campylobacter jejuni isolate P1699 by NCCLS agar doubling dilution method; how it was run: as §1
Campylobacter coli [15] = experiment: Antibacterial activity against bla gene-positive and nitrocefin reaction-positive beta-lactamase harboring Campylobacter coli isolate P321 by NCCLS agar doubling dilution method; how it was run: as §1
Campylobacter jejuni [16] = experiment: Antibacterial activity against bla gene-positive and nitrocefin reaction-negative beta-lactamase harboring Campylobacter jejuni NCTC 11168 by NCCLS agar doubling dilution method; how it was run: as §1
Campylobacter coli [17] = experiment: Antibacterial activity against bla-positive and beta-lactamase-weakly positive Campylobacter coli isolate P1627 by NCCLS agar doubling dilution method; how it was run: as §3
Campylobacter jejuni [18] = experiment: Antibacterial activity against Campylobacter jejuni isolate P270 harboring blaOXA-61::cat gene by NCCLS agar doubling dilution method
Campylobacter jejuni [19] = experiment: Antibacterial activity against bla gene-positive and nitrocefin reaction-positive beta-lactamase harboring Campylobacter jejuni isolate P286 by NCCLS agar doubling dilution method; how it was run: as §3
Campylobacter jejuni [20] = experiment: Antibacterial activity against bla gene-positive and nitrocefin reaction-positive beta-lactamase harboring Campylobacter jejuni isolate P338 by NCCLS agar doubling dilution method; how it was run: as §3
Campylobacter coli [21] = experiment: Antibacterial activity against bla gene-positive and nitrocefin reaction-positive beta-lactamase harboring Campylobacter coli isolate P1826 by NCCLS agar doubling dilution method; how it was run: as §1
Campylobacter jejuni [22] = experiment: Antibacterial activity against bla gene-positive and nitrocefin reaction-positive beta-lactamase harboring Campylobacter jejuni isolate P305 by NCCLS agar doubling dilution method; how it was run: as §3
Campylobacter jejuni [23] = experiment: Antibacterial activity against bla gene-negative and nitrocefin reaction-negative beta-lactamase harboring Campylobacter jejuni isolate P850 by NCCLS agar doubling dilution method; how it was run: as §1
Campylobacter jejuni [24] = experiment: Antibacterial activity against bla gene-positive and nitrocefin reaction-positive beta-lactamase harboring Campylobacter jejuni isolate P285 by NCCLS agar doubling dilution method; how it was run: as §3
Campylobacter jejuni [25] = experiment: Antibacterial activity against bla gene-positive and nitrocefin reaction-positive beta-lactamase harboring Campylobacter jejuni isolate P790 by NCCLS agar doubling dilution method; how it was run: as §3
Campylobacter jejuni [26] = experiment: Antibacterial activity against bla gene-positive and nitrocefin reaction-positive beta-lactamase harboring Campylobacter jejuni isolate P1618 by NCCLS agar doubling dilution method; how it was run: as §1

Compound	MIC (Campylobacter jejuni [1]) [µg/mL]	MIC (Campylobacter jejuni [2]) [µg/mL]	MIC (Campylobacter jejuni [3]) [µg/mL]	MIC (Campylobacter jejuni [4]) [µg/mL]	MIC (Campylobacter jejuni [5]) [µg/mL]	MIC (Campylobacter jejuni [6]) [µg/mL]	MIC50 (Campylobacter coli [7]) [µg/mL]	MIC90 (Campylobacter coli [7]) [µg/mL]	MIC (Campylobacter jejuni [8]) [µg/mL]	MIC (Campylobacter jejuni [9]) [µg/mL]	MIC (Campylobacter jejuni [10]) [µg/mL]	MIC (Campylobacter jejuni [11]) [µg/mL]	MIC50 (Campylobacter jejuni [12]) [µg/mL]	MIC90 (Campylobacter jejuni [12]) [µg/mL]	MIC (Campylobacter jejuni [13]) [µg/mL]	MIC (Campylobacter jejuni [14]) [µg/mL]	MIC (Campylobacter coli [15]) [µg/mL]	MIC (Campylobacter jejuni [16]) [µg/mL]	MIC (Campylobacter coli [17]) [µg/mL]	MIC (Campylobacter jejuni [18]) [µg/mL]	also measured
C[C@@H](O)[C@H]1C(=O)N2C(C(=O)O)=C(S[C@@H]3CN[C@H](C(=O)N(C)C)C3)[C@H](C)[C@H]12 [MEROPENEM]	0.5 (≈ 1.3 µM)	0.015 (≈ 0.0391 µM)	0.03 (≈ 0.0782 µM)	0.015 (≈ 0.0391 µM)	0.12 (≈ 0.313 µM)	0.015 (≈ 0.0391 µM)	0.12 (≈ 0.313 µM)	0.12 (≈ 0.313 µM)	0.015 (≈ 0.0391 µM)	0.03 (≈ 0.0782 µM)	0.008 (≈ 0.0209 µM)	0.03 (≈ 0.0782 µM)	0.015 (≈ 0.0391 µM)	0.12 (≈ 0.313 µM)	< 0.015	0.015 (≈ 0.0391 µM)	0.12 (≈ 0.313 µM)	0.08 (≈ 0.209 µM)	0.03 (≈ 0.0782 µM)	0.008 (≈ 0.0209 µM)	MIC (Campylobacter jejuni [19]): 0.25 µg/mL (≈ 0.652 µM); MIC (Campylobacter jejuni [20]): 0.12 µg/mL (≈ 0.313 µM); MIC (Campylobacter coli [21]): 0.06 µg/mL (≈ 0.156 µM); MIC (Campylobacter jejuni [22]): 0.06 µg/mL (≈ 0.156 µM); MIC (Campylobacter jejuni [23]): 0.03 µg/mL (≈ 0.0782 µM); MIC (Campylobacter jejuni [24]): 0.015 µg/mL (≈ 0.0391 µM); MIC (Campylobacter jejuni [25]): 0.12 µg/mL (≈ 0.313 µM); MIC (Campylobacter jejuni [26]): 0.008 µg/mL (≈ 0.0209 µM)
CC1(C)S[C@@H]2[C@H](NC(=O)Cc3ccccc3)C(=O)N2[C@H]1C(=O)O [PENICILLIN G]	256 (≈ 766 µM)	16 (≈ 47.8 µM)	64 (≈ 191 µM)	< 8	128 (≈ 383 µM)	64 (≈ 191 µM)	128 (≈ 383 µM)	128 (≈ 383 µM)	8 (≈ 23.9 µM)	256 (≈ 766 µM)	64 (≈ 191 µM)	8 (≈ 23.9 µM)	64 (≈ 191 µM)	256 (≈ 766 µM)	4 (≈ 12 µM)	< 8	64 (≈ 191 µM)	8 (≈ 23.9 µM)	8 (≈ 23.9 µM)	2 (≈ 5.98 µM)	MIC (Campylobacter jejuni [19]): 128 µg/mL (≈ 383 µM); MIC (Campylobacter jejuni [20]): 128 µg/mL (≈ 383 µM); MIC (Campylobacter coli [21]): 128 µg/mL (≈ 383 µM); MIC (Campylobacter jejuni [22]): 128 µg/mL (≈ 383 µM); MIC (Campylobacter jejuni [23]): 64 µg/mL (≈ 191 µM); MIC (Campylobacter jejuni [24]): 128 µg/mL (≈ 383 µM); MIC (Campylobacter jejuni [25]): 128 µg/mL (≈ 383 µM); MIC (Campylobacter jejuni [26]): 64 µg/mL (≈ 191 µM)
